Data taken from ChEMBL document CHEMBL3228013 (J Med Chem, 1979).
Activity calls are given as the source filed them. The rule behind the calls is not given here.

Legend:
L1210 = test: Antitumor activity against mouse L1210 cells allografted in mouse at 500 mg/kg, ip began on day 1 halved compound dose ended at […], ip measured on day 30; assay type: functional, organism-based
Procedure, shortened: (§1)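 Female or male mice bearing L1210 lymphoid leukemia were tested under the NCI standard protocol. Dosing was ip, day 1 only, in aqueous Tween-80, at halved doses starting at 500 mg/kg and generally ending at 62.5 mg/kg. Mean survival time was assessed on day 30, and T/C ≥125% was taken as active.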

[1] = Half life of the compound in 1:4 D2O:[…] containing at 1 x 10^-3 M NaOD at 5 x 10^-2 M by UV-spectroscopy; assay type: physicochemical; settings: 1:4 D2O:Me2SO-d2 with NaOD
Mus musculus = test: Toxicity in mouse allografted with mouse L1210 cells at 500 mg/kg, ip; assay type: organism-based; set-up: dose 500 mg/kg, route intraperitoneal; settings: in vivo; procedure, shortened: as §1
KB = test: Cytotoxicity against human KB cells; assay type: functional, cell-based
[2] = Half life of the compound in 1:1 H2O:ethylalcohol containing 3.33 x 10^-3 M NaOH at 8.3 x 10^-5 M by UV-spectroscopy; assay type: physicochemical; settings: 1:1 water:ethanol with NaOH
[3] = Half life of the compound in 1:1 H2O:ethylalcohol containing 8.33 x 10^-3 M NaOH at 8.3 x 10^-5 M by UV-spectroscopy; assay type: physicochemical; settings: 1:1 water:ethanol with NaOH
[4] = Half life of the compound in 1:1 H2O:ethylalcohol containing 2.08 x 10^-3 M NaOH at 8.3 x 10^-5 M by UV-spectroscopy; assay type: physicochemical; settings: 1:1 water:ethanol with NaOH
[5] = Inhibition of wheat germ orthophosphoric monoester phosphohydrolase using 2-carboxyphenyl phosphate as substrate at 1.5 mM after 2 hrs by UV spectroscopy; settings: triticum aestivum, 1500 µM
Procedure, shortened: (§2)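 Wheat germ orthophosphoric monoester phosphohydrolase (2.1 units/mg toward 2-carboxyphenyl phosphate) was used. Compound at 1.5 mM was incubated in 0.15 M NaOAc pH 5.0 with glycerin at about 25–26 °C for 2 h, against a reference cell without enzyme, with UV monitoring at 290 nm. 2-Carboxyphenyl phosphate was then added to check remaining enzyme activity.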

[6] = Half life of the compound in 1:1 H2O:ethylalcohol containing 6.66 x 10^-3 M NaOH at 8.3 x 10^-5 M by UV-spectroscopy; assay type: physicochemical; settings: 1:1 water:ethanol with NaOH
[7] = Toxicity in ip dosed mouse allografted with mouse L1210 cells; assay type: organism-based; settings: in vivo; procedure, shortened: as §1
[8] = Half life of the compound in 1:1 H2O:ethylalcohol containing 5 x 10^-3 M NaOH at 8.3 x 10^-5 M by UV-spectroscopy; assay type: physicochemical; settings: 1:1 water:ethanol with NaOH
[9] = Drug metabolism assessed as wheat germ orthophosphoric monoester phosphohydrolase-mediated hydrolysis at 1.5 mM by UV spectroscopy; assay type: ADME; settings: triticum aestivum, 1500 µM; procedure, shortened: as §2

SMILES	Activity (L1210)	half-life at 50000 µM [1] [min]	Activity (Mus musculus)	Activity (KB)	half-life at 83 µM [2] [min]	half-life at 83 µM [3] [min]	half-life at 83 µM [4] [min]	inhibition (INH) [5]	half-life at 83 µM [6] [min]	MTD [7] [mg/kg]	half-life at 83 µM [8] [min]	Stability [9]
O=P(Nc1ccccc1)(Oc1c(F)c(F)c(F)c(F)c1F)N(CCCl)CCCl (configuration not stated)	inactive	5.3	Non-toxic	inactive								
NP(=O)(Oc1c(F)c(F)c(F)c(F)c1F)N(CCCl)CCCl (configuration not stated)	inactive			inactive	1.33	0.6	2	Not Active	0.717	31.2	0.867	Stable
Cc1ccc(NP(=O)(Oc2c(F)c(F)c(F)c(F)c2F)N(CCCl)CCCl)cc1 (configuration not stated)	inactive	6.53	Non-toxic	inactive								
CCOc1ccc(NP(=O)(Oc2c(F)c(F)c(F)c(F)c2F)N(CCCl)CCCl)cc1 (configuration not stated)	inactive	8.17	Non-toxic	inactive								
